Measured values: ChEMBL document CHEMBL1151981, “Bioactive pyridine-N-oxide disulfides from Allium stipitatum” (J Nat Prod, 2009)
Values after ≈ are worked out from the molar mass of the structure shown. Active and inactive are the calls of the source. No cut-off for these calls is given here.

Key:
Staphylococcus aureus [1] = test: Antibacterial activity against Staphylococcus aureus SA1199B overexpressing NorA efflux pump after 72 hrs; assay type: functional
Staphylococcus aureus [2] = test: Antibacterial activity against tetracycline-effluxing Staphylococcus aureus XU212 after 72 hrs; assay type: functional; details: XU212, 72 h
How it was run: (§1)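 S. aureus strains tested in a MIC assay; norfloxacin and oxacillin used as positive controls.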

Staphylococcus aureus [3] = test: Antibacterial activity against Staphylococcus aureus EMRSA15 after 72 hrs; assay type: functional; details: EMRSA15, 72 h; how it was run: as §1
[4] = system: Mycolicibacterium fortuitum; test: Antibacterial activity against Mycobacterium fortuitum after 72 hrs; assay type: functional
How it was run: (§2)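 Fast-growing mycobacteria obtained from NCTC; cultures grown on Columbia blood agar with 7% defibrinated horse blood at 37 °C for 72 h before MIC determination. Ethambutol and isoniazid served as positive controls.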

[5] = system: Mycolicibacterium smegmatis; test: Antibacterial activity against Mycobacterium smegmatis after 72 hrs; assay type: functional; how it was run: as §2
Mycolicibacterium phlei = test: Antibacterial activity against Mycobacterium phlei after 72 hrs; assay type: functional; how it was run: as §2
[6] = system: Mycolicibacterium smegmatis; test: Antibacterial activity against Mycobacterium smegmatis mc2 2700 after 72 hrs; assay type: functional; details: mc2 2700, 72 h
[7] = system: Mycobacterium tuberculosis; test: Antibacterial activity against Mycobacterium tuberculosis H37Rv ATCC 27294 assessed as decrease in viable bacterial counts at 0.01 to 5 ug/ml after 14 days by spot-culture growth inhibition assay; assay type: functional, organism-based
How it was run: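 Mid-exponential cultures (BCG rotated in 7H9/ADC/Tween 80; H37Rv standing in 7H9/OADC/Tween 80) diluted to 10³ cells/mL. 5 µL spotted onto 7H10 agar with 10% OADC containing compound at 0.01, 0.1, 0.5, 1 and 5 µg/mL. Incubated at 37 °C for 14 days. MIC taken as lowest concentration with no growth; no-compound well as growth control.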

MCF7 = test: Cytotoxicity against human MCF7 cells after 96 hrs by sulforhodamine B assay; assay type: functional, cell-based; details: MCF7, 96 h
How it was run: (§3)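 SRB assay. Cells seeded at 4000/well in DMEM and allowed to attach overnight at 37 °C, 5% CO2. Exposed in quadruplicate to freshly made compound, 0.1–25 µM, for 96 h. Fixed with ice-cold 10% TCA for 30 min, stained with 0.4% SRB in 1% acetic acid for 15 min. Absorbance read at 540 nm as % of untreated control; IC50 derived from means.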

A549 = test: Cytotoxicity against human A549 cells after 96 hrs by sulforhodamine B assay; assay type: functional, cell-based; details: A549, 96 h; how it was run: as §3
[8] = Cytotoxicity against human WI38 cells after 96 hrs by sulforhodamine B assay; assay type: cell-based; details: WI-38, 96 h; how it was run: as §3
[9] = system: Mycobacterium tuberculosis; test: Effect on trxB2 RNA expression in Mycobacterium tuberculosis H37Rv ATCC 27294 at 2 to 10 ug/ml after 6 hrs by microarray analysis; assay type: functional, organism-based
How it was run: (§4)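 H37Rv grown in 7H9 with 0.2% glycerol, 0.5% BSA fraction V, 0.05% Tween 80, 0.08% NaCl and 0.2% glucose to OD650 0.3. Treated with 2, 5 or 10 µg/mL compound, or matching DMSO, for 6 h. RNA isolated, labelled cDNA hybridised to microarrays. Predictive genes found by class prediction analysis.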

[10] = system: Mycobacterium tuberculosis; test: Effect on trxC RNA expression in Mycobacterium tuberculosis H37Rv ATCC 27294 at 2 to 10 ug/ml after 6 hrs by microarray analysis; assay type: functional, organism-based; how it was run: as §4
[11] = system: Mycobacterium tuberculosis; test: Upregulation of clpB RNA expression in Mycobacterium tuberculosis H37Rv ATCC 27294 at 2 to 10 ug/ml after 6 hrs by microarray analysis; assay type: functional, organism-based; how it was run: as §4
[12] = system: Mycobacterium tuberculosis; test: Upregulation of sigH RNA expression in Mycobacterium tuberculosis H37Rv ATCC 27294 at 2 to 10 ug/ml after 6 hrs by microarray analysis; assay type: functional, organism-based; how it was run: as §4
[13] = system: Mycobacterium tuberculosis; test: Upregulation of dnaJ RNA expression in Mycobacterium tuberculosis H37Rv ATCC 27294 at 2 to 10 ug/ml after 6 hrs by microarray analysis; assay type: functional, organism-based; how it was run: as §4
[14] = system: Mycobacterium tuberculosis; test: Upregulation of dnaK RNA expression in Mycobacterium tuberculosis H37Rv ATCC 27294 at 2 to 10 ug/ml after 6 hrs by microarray analysis; assay type: functional, organism-based; how it was run: as §4
[15] = system: Mycobacterium tuberculosis; test: Upregulation of hsp RNA expression in Mycobacterium tuberculosis H37Rv ATCC 27294 at 2 to 10 ug/ml after 6 hrs by microarray analysis; assay type: functional, organism-based; how it was run: as §4
[16] = system: Mycobacterium tuberculosis; test: Upregulation of Rv0331 RNA expression in Mycobacterium tuberculosis H37Rv ATCC 27294 at 2 to 10 ug/ml after 6 hrs by microarray analysis; assay type: functional, organism-based; how it was run: as §4
[17] = system: Mycobacterium tuberculosis; test: Upregulation of Rv3463 RNA expression in Mycobacterium tuberculosis H37Rv ATCC 27294 at 2 to 10 ug/ml after 6 hrs by microarray analysis; assay type: functional, organism-based; how it was run: as §4
[18] = system: Mycobacterium tuberculosis; test: Upregulation of Rv3054c RNA expression in Mycobacterium tuberculosis H37Rv ATCC 27294 at 2 to 10 ug/ml after 6 hrs by microarray analysis; assay type: functional, organism-based; how it was run: as §4
[19] = system: Mycobacterium tuberculosis; test: Upregulation of Rv1334 RNA expression in Mycobacterium tuberculosis H37Rv ATCC 27294 at 2 to 10 ug/ml after 6 hrs by microarray analysis; assay type: functional, organism-based; how it was run: as §4
[20] = system: Mycobacterium tuberculosis; test: Upregulation of Rv1335 RNA expression in Mycobacterium tuberculosis H37Rv ATCC 27294 at 2 to 10 ug/ml after 6 hrs by microarray analysis; assay type: functional, organism-based; how it was run: as §4

## CCn1cc(C(=O)O)c(=O)c2cc(F)c(N3CCNCC3)cc21 [NORFLOXACIN]
Staphylococcus aureus [1]
  MIC: 32 µg/mL (≈ 100 µM)
Staphylococcus aureus [2]
  MIC: 16 µg/mL (≈ 50.1 µM)
Staphylococcus aureus [3]
  MIC: 0.5 µg/mL (≈ 1.57 µM)

## CSSc1ccc2ccccc2n1
[4]
  MIC: 4 µg/mL (≈ 19.3 µM)
[5]
  MIC: 8 µg/mL (≈ 38.6 µM)
Mycolicibacterium phlei
  MIC: 8 µg/mL (≈ 38.6 µM)
Staphylococcus aureus [1]
  MIC: 4 µg/mL (≈ 19.3 µM)
Staphylococcus aureus [2]
  MIC: 4 µg/mL (≈ 19.3 µM)
Staphylococcus aureus [3]
  MIC: 4 µg/mL (≈ 19.3 µM)

## CSSc1ncccn1
[4]
  MIC: 8 µg/mL (≈ 50.6 µM)
[5]
  MIC: 8 µg/mL (≈ 50.6 µM)
Mycolicibacterium phlei
  MIC: 16 µg/mL (≈ 101 µM)
Staphylococcus aureus [1]
  MIC: 2 µg/mL (≈ 12.6 µM)
Staphylococcus aureus [2]
  MIC: 4 µg/mL (≈ 25.3 µM)
Staphylococcus aureus [3]
  MIC: 2 µg/mL (≈ 12.6 µM)

## CSCSSc1cccc[n+]1[O-]
[4]
  MIC: 8 µg/mL (≈ 36.5 µM)
[5]
  MIC: 4 µg/mL (≈ 18.2 µM)
[6]
  MIC: 4 µg/mL (≈ 18.2 µM)
Mycolicibacterium phlei
  MIC: 2 µg/mL (≈ 9.12 µM)
Staphylococcus aureus [1]
  MIC: 1 µg/mL (≈ 4.56 µM)
Staphylococcus aureus [2]
  MIC: 1 µg/mL (≈ 4.56 µM)
Staphylococcus aureus [3]
  MIC: 0.5 µg/mL (≈ 2.28 µM)
[7]
  Activity: Active
MCF7
  IC50: 390 nM
A549
  IC50: 780 nM
[8]
  IC50: 890 nM

## Oc1cccc2cccnc12
[9]
  Activity: Active
[10]
  Activity: Active
[11]
  Activity: Active
[12]
  Activity: Active
[13]
  Activity: Active
[14]
  Activity: Active
[15]
  Activity: Active
[16]
  Activity: Active
[17]
  Activity: Active
[18]
  Activity: Active
[19]
  Activity: Active
[20]
  Activity: Active

## Cc1onc(-c2ccccc2)c1C(=O)N[C@@H]1C(=O)N2[C@@H]1SC(C)(C)[C@@H]2C(=O)O [OXACILLIN]
Staphylococcus aureus [1]
  MIC: 0.25 µg/mL (≈ 0.623 µM)
Staphylococcus aureus [2]
  MIC: 128 µg/mL (≈ 319 µM)
Staphylococcus aureus [3]
  MIC: 32 µg/mL (≈ 79.7 µM)

## [O-][n+]1ccccc1SSc1cccc[n+]1[O-] [DIPYRITHIONE]
[4]
  MIC: 16 µg/mL (≈ 63.4 µM)
[5]
  MIC: 16 µg/mL (≈ 63.4 µM)
Mycolicibacterium phlei
  MIC: 16 µg/mL (≈ 63.4 µM)
Staphylococcus aureus [1]
  MIC: 1 µg/mL (≈ 3.96 µM)
Staphylococcus aureus [2]
  MIC: 1 µg/mL (≈ 3.96 µM)
Staphylococcus aureus [3]
  MIC: 0.5 µg/mL (≈ 1.98 µM)
